PfHsp90 set2: growth inhibition of PfHsp90-expressing yeast, primary screen, antimalarial PfHsp90 inhibitor project, S. cerevisiae, BacTiter-Glo luminescence, single point, set 2; BacTiter-Glo ATP, 48 h; yeast lacking PDR1 and PDR3 efflux regulators; inhibition, % at 9.4 µM; 0.32% of 310,000 active; AID 504621, 2011;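 active means every replicate shows inhibition above about 80%, whatever the replicate mean, limit read from the data; inconclusive means mean inhibition reaches the set limit but some replicate falls short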
SKKanGAS inh: S. pyogenes SKKanGAS growth inhibitors in kanamycin, primary screen, streptokinase expression inhibitor project, SKKanGAS strain, BacTiter-Glo luminescence; 6 h; inhibition, % at 7.5 µM; 1.3% of 300,000 active; AID 1662, 2009;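 active means mean replicate score, as percent of positive control median, at least 50; inconclusive means mean below 50 but one replicate at or above 50; inactive means mean and every replicate below 50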;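 further: strain carries kanamycin resistance gene driven by streptokinase promoter and grows in 40 µg/ml kanamycin; loss of luminescence reflects streptokinase promoter inhibition or plain growth inhibition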
CSC inhib: cancer stem cell viability inhibitors, primary screen, luminescence; cancer stem cell-like cells viability; inhibition, % at 7.5 µM; 1.1% of 300,000 active; AID 2717, 2010; in the data active means inhibition above about 75%; inconclusive means no clear call, values can overlap the other calls; tested in HMLE shEcad cells
HIF activator: HIF pathway transcriptional activators, primary screen, cell-based, U2OS HRE-luciferase, luminescence; activation, % at 7.5 µM (by protocol); U2OS HRE-luciferase reporter; normalized: DMSO 0%, desferrioxamine 100%; 0.32% of 300,000 active;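 active means mean activation of at least 10% of the iron chelator positive control signal, with at least half of replicates also reaching 10%; inconclusive means mean and replicate majority disagree about reaching 10%; inactive means mean and most replicates under 10%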
T cruzi inh: inhibitors of intracellular T. cruzi growth, primary screen, luminescence, NIH3T3 host cells; T. cruzi beta-gal in NIH3T3, 90 h; 1.4% of 300,000 active; inhibition, % (concentration not given with the values);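 active means mean inhibition across valid replicates above about 55%, limit read from the data; inconclusive means mean below that limit but half or more replicates reach it; inactive means mean below it, under half of replicates reach it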;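 further: signal also drops with host cell toxicity which is not excluded here; higher percent means less beta-gal luminescence so fewer parasites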
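System: mouse NIH/3T3 fibroblasts infected with β-gal-expressing T. cruzi Tulahuen C4 / Input: NIH/3T3 cells, 5,000 per well / Buffer or medium: Low-serum DMEM with 2% FBS / Probe or stimulus: 5000 reporter trypomastigotes per well / Schedule: ≥90 h infection period, 3 h prior cell attachment / Measured by: GalScreen luminescence, 60 min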
Beta cell apopt: inhibitors of cytokine-induced beta cell apoptosis, primary screen, luminescence | INS-1E cytokine-induced death, ATP luminescence, 48 h; percent of positive-control rescue, neutral wells zero | protection from apoptosis, % (no concentration beside the values) | 0.8% of 300,000 active | AID 435005, 2010;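 active means Every replicate reaches about 75%, or at least half do and their mean reaches it too, limit read from the data; inconclusive means At least half of replicates reach the limit but their mean does not; inactive means Under half of replicates reach the limit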;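 further: higher means more ATP so stronger rescue from cytokine killing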
Hits are given with their value; . = inactive; ? = inconclusive; / = no result given; ! = a repeat was not active. Most compounds without a hit are left out; they make up all but 3.6% or so of the library.

SMILES	PfHsp90 set2	SKKanGAS inh	CSC inhib	HIF activator	T cruzi inh	Beta cell apopt
O=C(C1=C[C@H](c2ccc(C(F)(F)F)cc2)C[C@H](OCCCCO)O1)N1CCN(Cc2ccccc2)CC1	.	.	.	.	.	.
O=C(NC(=S)NNC(=O)c1ccco1)c1ccc(Br)cc1	.	55.4	.	.	.	.
O=C(/C=C/c1ccccc1)NC(=S)NNC(=O)c1cccnc1	.	.	.	.	.	.
C[C@@H](c1ccccc1)N1C[C@H]2CCCN2c2cc(Br)ccc2S1(=O)=O	.	/	/	/	/	/
COc1ccc(C2CC(c3ccccc3)=NN2C(=O)COC(=O)c2cccc(O)c2)cc1 (centres undefined)	/	/	.	/	/	.
CCCCN(C)CC(O)Cn1cc(/C=C/C(=O)c2cccs2)c2ccccc21 (centres undefined)	.	.	.	.	.	.
Cc1ccccc1CNC(=O)c1ccccc1N(C)S(=O)(=O)c1ccccc1	.	.	/	.	.	/
CCOC(=O)[C@H]1[C@H]2COc3ccc(Br)cc3[C@@H]2N2C(=O)CN(Cc3ccccc3)C(=O)[C@@]12C	.	/	.	/	/	.
O=C(NNC(=S)NC(=O)c1sc2ccccc2c1Cl)c1ccc(Cl)cc1	.	96	.	.	.	.
O=C(Nc1cccc(S(=O)(=O)NC2=NCCC2)c1)c1cc(Cl)ccc1[N+](=O)[O-]	/	.	.	.	.	/
COC(=O)C1CCC(=O)N1C(c1ccc(OC)cc1)c1cc(OC)c(OC)c(OC)c1 (centres undefined)	.	/	/	/	/	/
COc1ccc(-c2sc3cc(OC)c(OC)cc3c2C#CC2(O)CCCCC2)cc1	.	/	125.1	/	/	.
O=[N+]([O-])c1cccnc1N1CCN(c2ccccc2F)CC1	.	.	.	.	.	.
CN(CC(=O)Nc1ccc(F)cc1)C(=O)CN1C(=O)NC2(CCCc3ccccc32)C1=O (centres undefined)	.	.	/	.	.	.
Cc1ccc2nc(-c3ccc(O)c(O)c3)cn2c1	.	.	.	29	.	.
CCCN(CCC)C(C)C(=O)NCC1(c2ccccc2)CCCC1 (centres undefined)	.	.	.	719	.	.
Clc1cccc(N/N=C(\Cc2nc3ccccc3[nH]2)c2ccccc2)c1	.	91	.	.	.	.
COc1ccc(-c2cc(C(=O)N3CC4(C)CC3CC(C)(C)C4)no2)cc1OC (centres undefined)	.	.	83	.	.	.
CC(C)[C@H](NC(=O)N1CCn2c1nc1ccccc12)C(=O)NC1CCCCC1	.	.	.	.	.	.
CC(C)(C)c1ccc(Cn2c(=N)n(CC(O)c3ccco3)c3ccccc32)cc1 (centres undefined)	.	.	.	.	60	.
Cc1ccc(S(=O)(=O)/N=C(/NC(=S)Nc2ccccc2)c2ccccc2)cc1	.	.	.	.	.	.
O=C(Cc1nc2ccccc2[nH]1)c1cccc([N+](=O)[O-])c1	.	.	91	.	.	.
CCCCCC(=O)N/N=C/c1ccc([N+](=O)[O-])o1	.	.	.	.	76	.
Cc1onc(-c2ccccc2Cl)c1C(=O)O/N=C(\N)c1ccccc1	.	.	.	.	58.5	.
O=C1/C(=C\c2ccccc2)CN(C(=O)CCN2CCCCC2)C/C1=C/c1ccccc1	.	/	/	/	/	/
SMILES	PfHsp90 set2	SKKanGAS inh	CSC inhib	HIF activator	T cruzi inh	Beta cell apopt
O=C(CCc1nc2ccccc2[nH]1)Nc1ccccc1	.	.	.	.	.	.
CN1CCN(c2nc(Nc3cccc(C(F)(F)F)c3)nc(N3CCOCC3)n2)CC1	.	.	.	.	58	.
CC1(c2ccccc2)CC(C)(C)N2C(=O)C3(C(C#N)=C(N)Oc4cc(O)ccc43)c3cccc1c32 (centres undefined)	.	.	.	.	.	.
O=C(NNC(=S)NC(=O)c1ccco1)c1ccc(F)cc1	.	82.5	.	.	.	.
CCOc1ccc(-n2c(SCc3nc(-c4cccs4)no3)nnc2-c2ccncc2)cc1	.	.	/	.	64	/
O=C(Nc1ccc(Cl)cc1)ON=C1CCCC1	.	.	.	.	.	.
Cc1ccc2c(C)c(C(=O)Nc3ccc(S(=O)(=O)Nc4onc(C)c4C)cc3)oc2c1	.	65	.	.	.	/
CN(C)S(=O)(=O)c1cccc(NC(=O)c2cccc(S(=O)(=O)N3CCc4ccccc43)c2)c1	.	/	/	/	/	/
CCCn1c(=O)c(C(=O)NNS(=O)(=O)c2ccc(Cl)cc2)c(O)c2ccccc21	.	96	86	.	.	.
c1ccc(CNc2c3ccccc3nc3ccccc23)cc1	.	.	.	19.8	57.0	98.3
O=C(Cc1cccs1)N/N=C/c1ccccc1	.	.	.	.	.	.
O=C(NCc1n[nH]c(=S)n1-c1ccc(Cl)c(Cl)c1)c1ccco1	.	.	.	.	.	.
Cc1ccc2sc(N3CCN(C(=O)c4ccc([N+](=O)[O-])o4)CC3)nc2c1C	/	.	.	.	59	/
CN1CCN(c2cc(N3CCN(C(=O)c4ccco4)CC3)c3c4c(onc24)-c2ccccc2C3=O)CC1	.	.	.	.	.	.
Cc1ccc(/C=N/NC(=O)c2ccc3ccccc3c2)s1	.	.	.	.	.	.
CCOc1ccc2nc(NC(=O)C3CCCN(S(=O)(=O)c4cccs4)C3)sc2c1 (centres undefined)	.	.	/	.	60.5	.
CCCCNc1c(-c2ccc(OC)c(Sc3ccc(OC)cc3)c2)nc2ccccn12	.	?	101.2	.	.	/
O=C(NCc1ccc2c(c1)OCO2)c1ccccc1	.	.	.	.	.	/
C[C@H](CO)N1C[C@H](C)[C@@H](CN(C)S(=O)(=O)c2ccc(F)cc2)Oc2ccc(NS(=O)(=O)c3ccccc3)cc2C1=O	.	/	.	/	/	.
CCN(CC)S(=O)(=O)c1cccc(C(=O)N/N=C/c2ccccc2OCC(=O)O)c1	.	.	.	.	.	.
CC/C(=C(\c1ccccc1)c1ccc(OCCN(C)C)cc1)c1ccccc1	.	66!	99	.	.	.
COCc1cc(CN2CCCC(C(=O)Nc3cccc(-n4cnnn4)c3)C2)ccc1OC (centres undefined)	/	.	.	.	70	.
CCCCCCC[N+](CC)(CC)CCCCc1ccc(Cl)cc1	.	/	.	/	/	114
Cc1cc(C(=O)Nc2ccc(Br)cc2)cs1	.	.	.	.	.	.
Cc1sc2ncnc(NCC(O)c3ccc([N+](=O)[O-])cc3)c2c1C (centres undefined)	.	.	.	.	.	79

Screening data from PubChem BioAssay.
